Measured values taken from ChEMBL document CHEMBL4184228, “Reversed isoniazids: Design, synthesis and evaluation against Mycobacterium tuberculosis” (Bioorg Med Chem, 2018).
Values after ≈ are worked out from the molar mass of the structure shown. Active and inactive are the calls of the source. No cut-off for these calls is given here.

Columns and labels:
[1] = system: Mycobacterium tuberculosis; assay: Antimycobacterial activity against isoniazid mono-resistant Mycobacterium tuberculosis isolate R4965 by two fold serial dilution based fluorescence assay; format: functional
In short: (§1)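 MGIT 960 (BACTEC) broth assay in 7H9 with 1% OADC and 0.05% Tween 80. Compounds are 10 mM DMSO stocks, two-fold serially diluted, final DMSO ≤1.2%, top concentration 10 µM. Tubes incubated at 37°C with growth units read daily. MIC99 is set against a 1% drug-free growth control tube.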

[2] = system: Mycobacterium tuberculosis; assay: Antimycobacterial activity against isoniazid mono-resistant Mycobacterium tuberculosis isolate R73 by two fold serial dilution based fluorescence assay; format: functional; in short: as §1
[3] = system: Mycobacterium tuberculosis; assay: Antimycobacterial activity against isoniazid mono-resistant Mycobacterium tuberculosis isolate R5401 by two fold serial dilution based fluorescence assay; format: functional; in short: as §1
[4] = system: Mycobacterium tuberculosis variant bovis BCG; assay: Inhibition of efflux pump in Mycobacterium bovis BCG infected in macrophages assessed as accumulation of ethidium bromide at 50 uM by measuring increase in fluorescence intensity after 1 hr by flow cytometric assay relative to control; design: Activity: scale not given: the % may be the effect or the level left
[5] = Selectivity index, ratio of IC50 for CHO cells to MIC99 for isoniazid mono-resistant Mycobacterium tuberculosis isolate R5401; format: toxicity; conditions: hamster, read-out: Selectivity Index
[6] = Selectivity ratio of MIC99 for Mycobacterium tuberculosis H37Rv to MIC99 for isoniazid mono-resistant Mycobacterium tuberculosis isolate R5401; format: functional
[7] = system: Mycobacterium tuberculosis variant bovis BCG; assay: Potency index, ratio of compound effect to CPZ effect for inhibition of efflux pump in Mycobacterium bovis BCG
[8] = system: Mycobacterium tuberculosis variant bovis BCG; assay: Inhibition of efflux pump in Mycobacterium bovis BCG infected in macrophages assessed as accumulation of ethidium bromide at 25 uM by measuring increase in fluorescence intensity after 1 hr by flow cytometric assay; design: Activity: scale not given: the % may be the effect or the level left
[9] = system: Mycobacterium tuberculosis variant bovis BCG; assay: Inhibition of efflux pump in Mycobacterium bovis BCG infected in macrophages assessed as accumulation of ethidium bromide at 10 uM by measuring increase in fluorescence intensity after 1 hr by flow cytometric assay; design: scale not given: the % may be the effect or the level left

SMILES	MIC99 [1] [µM]	MIC99 [2] [µM]	MIC99 [3] [µM]	inhibition [4]	selectivity ratio [5]	Ratio [6]	Activity [4] [%]	Ratio [7]	inhibition [8]	Activity [9] [%]	Activity [8] [%]
O=C(NNCCCNCCCN1c2ccccc2Sc2ccc(Cl)cc21)c1ccncc1	> 10	> 10	> 10								
NNC(=O)c1ccncc1 [ISONIAZID]			2.5 (≈ 0.343 µg/mL)	Active	> 35						
O=C(NNCCCNCCCN1c2ccccc2Sc2ccccc21)c1ccncc1	> 10	> 10	> 10								
O=C(NNCCCN1CCN(C(c2ccccc2)(c2ccccc2)c2ccccc2)CC1)c1ccncc1	> 10	> 10	2.5 (≈ 1.26 µg/mL)		78.1						
O=C(NNCCCN1CCN(C(c2ccccc2)c2ccccc2)CC1)c1ccncc1	> 10	> 10	2.5 (≈ 1.07 µg/mL)		19.3	2					
O=C(NNCCCN1c2ccccc2Sc2ccccc21)c1ccccc1	> 10	> 10					40 to 90	2			
O=C(NNCCCN1CCC(=C2c3ccccc3Sc3ccccc32)CC1)c1ccncc1	> 10	> 10	2.5 (≈ 1.14 µg/mL)		60.8						
O=C(NNCCCN1CCN(CC(O)(c2ccccc2)c2ccccc2)CC1)c1ccncc1	> 10	> 10	2.5 (≈ 1.15 µg/mL)		139						
O=C(NNCCCN1c2ccccc2CCc2ccccc21)c1ccncc1	> 10	> 10	> 10	Active							
O=C(NNCCCN1CCN(C2c3ccccc3CCc3ccccc32)CC1)c1ccncc1	> 10	> 10	> 10								
O=C(NNCCCN1CCC(N2c3ccccc3Sc3ccccc32)CC1)c1ccncc1	> 10	> 10	2.5 (≈ 1.15 µg/mL)		48.8	2					
CN(C)CCCN1c2ccccc2Sc2ccc(Cl)cc21 [CHLORPROMAZINE]									Active		
O=C(NNCCCN1c2ccccc2Sc2ccc(Cl)cc21)c1ccccc1	> 10	> 10					40 to 90	2			
O=C(NNCCCN1CCC(=C2c3ccccc3C=Cc3ccccc32)CC1)c1ccncc1	> 10	> 10	2.5 (≈ 1.13 µg/mL)		59.2						
O=C(NNCCCN1c2ccccc2Sc2ccccc21)c1ccncc1	> 10	> 10	> 10	Active							
O=C(NNCCCN1CCC(N2c3ccccc3Sc3ccc(Cl)cc32)CC1)c1ccncc1	> 10	> 10	1 (≈ 0.494 µg/mL)		37			2		40 to 90	
O=C(NNCCCN1CCC(=C2c3ccccc3Sc3ccc(Cl)cc32)CC1)c1ccncc1	> 10	> 10	1.25 (≈ 0.614 µg/mL)		237						
O=C(NNCCCN1c2ccccc2Sc2ccc(Cl)cc21)c1ccncc1	> 10	> 10	> 10					2			40 to 90
